# Data published in PubChem BioAssay.
# Activity calls are given as the source filed them.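 Rule for the calls, unless noted: active = a full or partial loss of lipid-probe fluorescence in the fish gall bladder, intestine or both, judged by eye; inactive = no fluorescence loss, or compound toxic to the fish.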
# Key:
# [1] = inhibitors of TNFa-induced NFkB p65 translocation, primary screen, imaging, HUVEC, MLSMR starter and 10KST1 sets (AID 438;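 active = inhibition above 20% together with a positive visual image hit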;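 note: compound added about 3h40 before a 20 min TNFalpha stimulation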;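 for inhibition: signal is the nuclear over cytoplasmic p65 intensity ratio per well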); conditions: HUVEC TNFa-induced p65 nuclear translocation; cell count: measured here: nuclei count (cytotoxicity indicator), at 2.08 µM; inhibition: at 2 µM, stronger effect = higher value, 0% TNFa-plus-vehicle, 100% no-TNFa wells
# [2] = endothelial E-selectin expression blockers – imaging, HUVEC, immunofluorescence, MLSMR starter and 10KST1 sets, primary screen (AID 487;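 active = visually confirmed hit in the image check and inhibition above 20%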;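 for inhibition: signal is fraction of cell area covered by stained E-selectin grains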;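 for nuclei count: 100% = median nuclei count of all wells on the same plate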); conditions: HUVEC TNFalpha-induced E-selectin immunofluorescence imaging, at 2 µM; inhibition: stronger effect = higher value; nuclei count: measured here: cell number, toxicity
# [3] = Primary imaging screen for DUSP6 inhibitors that restore phospho-Erk in transfected HeLa cells, chemical complementation (AID 609;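 active = compounds giving at least 50% inhibition in the cell-based MKP-3 phosphatase rescue imaging test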;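 for inhibition: phospho-Erk level distribution per well compared with pooled transfected vehicle control wells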); conditions: HeLa MKP-3 transfected, phospho-Erk imaging KS statistic, at 10 µM, cells stimulated with TPA for 15 min
# [4] = biological target: Dual specificity protein phosphatase 6 (Homo sapiens) (UniProt Q16828); assay: as above; conditions: HeLa MKP-3 transfected, phospho-Erk imaging KS statistic; at 10 µM; stronger effect = higher value; cells stimulated with TPA for 15 min
# Sequence of Dual specificity protein phosphatase 6 (Homo sapiens) (Q16828 whole entry, looked up): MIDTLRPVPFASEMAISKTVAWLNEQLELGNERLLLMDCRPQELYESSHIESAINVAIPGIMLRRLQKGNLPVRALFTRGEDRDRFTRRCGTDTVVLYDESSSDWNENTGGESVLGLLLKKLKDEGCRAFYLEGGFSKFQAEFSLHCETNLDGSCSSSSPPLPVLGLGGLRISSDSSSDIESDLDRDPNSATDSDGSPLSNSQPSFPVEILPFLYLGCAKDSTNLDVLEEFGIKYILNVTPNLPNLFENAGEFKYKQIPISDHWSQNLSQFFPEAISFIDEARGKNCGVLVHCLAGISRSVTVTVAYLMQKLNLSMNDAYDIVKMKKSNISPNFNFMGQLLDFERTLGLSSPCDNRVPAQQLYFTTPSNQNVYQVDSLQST
# [5] = biological target: Voltage-gated potassium channel subunit beta-2 (Rattus norvegicus) (UniProt P62483); assay: inhibitors of rat Kvbeta2 reductase activity – biochemical, NADPH fluorescence, primary screen (AID 622;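 active = fluorescence slope higher than the sample average by over 3 SD, cut at about -0.22 in these data, passing the limit was not always enough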;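 note: slope of raw intensity against log time taken from 70 to 1610 s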); conditions: recombinant KvBeta, 4-cyanobenzaldehyde reduction, at 10 µM, stronger effect = higher value
# Sequence of Voltage-gated potassium channel subunit beta-2 (Rattus norvegicus) (P62483 whole entry, looked up): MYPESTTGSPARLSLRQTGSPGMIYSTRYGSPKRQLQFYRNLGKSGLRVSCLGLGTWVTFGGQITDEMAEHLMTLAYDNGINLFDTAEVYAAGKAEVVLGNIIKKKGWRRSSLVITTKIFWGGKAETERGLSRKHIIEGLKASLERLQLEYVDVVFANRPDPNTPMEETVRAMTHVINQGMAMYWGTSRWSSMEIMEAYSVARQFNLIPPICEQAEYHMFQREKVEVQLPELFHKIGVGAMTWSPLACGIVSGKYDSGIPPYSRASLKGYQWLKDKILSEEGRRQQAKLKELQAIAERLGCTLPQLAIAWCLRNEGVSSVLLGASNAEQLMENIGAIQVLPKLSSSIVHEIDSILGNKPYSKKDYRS
# [6] = biological target: Voltage-gated potassium channel subunit beta-2 (Rattus norvegicus) (UniProt P62483); assay: enhancers of rat Kvbeta2 NADPH turnover – biochemical, NADPH fluorescence, primary screen (AID 623;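 active = NADPH fluorescence slope more negative than the mean of all samples by about 3 SD, 99.7% confidence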;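 note: fluorescence intensity change per second fitted from 20 to 320 s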); conditions: Recombinant KvBeta, NADPH fluorescence decrease slope, 10 min; at 10 µM; stronger effect = lower value
# [7] = biological target: Muscarinic acetylcholine receptor M4 (Homo sapiens) (UniProt P08173); assay: M4-linked GIRK flux change, two-sided – cell-based, HEK293 M4/GIRK, thallium flux, BTC-AM, M4 allosteric agonist project, primary screen (AID 625;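 active = fluorescence slope after compound addition differing from the mean of all tested samples at 99.7% confidence, mostly higher but some lower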;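 note: thallium influx through GIRK channels coupled to M4 in HEK293 cells with BTC-AM dye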); conditions: at 10 µM, actives lie on both sides
# Sequence of Muscarinic acetylcholine receptor M4 (Homo sapiens) (P08173 whole entry, looked up): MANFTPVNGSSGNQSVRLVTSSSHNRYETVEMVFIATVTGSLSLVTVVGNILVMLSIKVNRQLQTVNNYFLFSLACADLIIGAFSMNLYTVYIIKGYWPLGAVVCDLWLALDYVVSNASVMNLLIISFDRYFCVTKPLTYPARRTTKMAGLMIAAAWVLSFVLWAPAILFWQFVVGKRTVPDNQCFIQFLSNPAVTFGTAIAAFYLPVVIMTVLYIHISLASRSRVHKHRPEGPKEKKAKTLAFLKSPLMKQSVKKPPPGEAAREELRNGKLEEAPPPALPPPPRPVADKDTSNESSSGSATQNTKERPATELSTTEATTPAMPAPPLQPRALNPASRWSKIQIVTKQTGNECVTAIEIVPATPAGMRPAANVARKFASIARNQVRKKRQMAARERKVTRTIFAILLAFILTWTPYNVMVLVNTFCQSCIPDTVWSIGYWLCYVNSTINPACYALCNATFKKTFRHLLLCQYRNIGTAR
# In short: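 assay system = HEK293 cells with M4 receptor and GIRK channels | medium = pH 7.3 thallium assay buffer | doses = 10 µM final, single point | timing = cells overnight at 37 °C, BTC-AM loading 1 h, reads 2 min total | signal = BTC-AM fluorescence, 1 Hz kinetic reads | read-out = post-addition slope, 15–24 s, of baseline-normalized fluorescence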
# [8] = inhibitors of larval lipid processing in zebrafish, primary screen, whole organism, PED6 fluorescence, gall bladder and intestine (AID 686); conditions: Zebrafish larvae PED6 lipid processing, fluorescence scoring; screened at 20 µM (by protocol);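 note: larvae 5 to 7 days old with five fish per well; signal comes from phospholipase A2 cleavage of quenched PED6 carried via bile; overnight exposure to compound and PED6 before scoring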
# In short: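 Also added: quenched phospholipase substrate PED6, 100 nM final, ingested by larvae; System: zebrafish larvae, 5-7 d; Quantity: 5 larvae per well; Compound: 20 µM single dose; Schedule: overnight compound and PED6 incubation; Read-out: visual per-well fluorescence inhibition score; Measured by: By-eye fluorescence microscopy; Medium: E3.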
# [9] = loss of swimming-algae plug formation – whole organism, Chlamydomonas reinhardtii, WT vs cilia-less mutant, absorbance, 96-well, primary screen (AID 463189;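 active = inhibition at or above 50% relative to wild type and mutant plate controls; inactive = inhibition below 50%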;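 note: 0% = wild type cc124 cells in DMSO and 100% = ciliumless bld1 mutant cells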); conditions: Chlamydomonas reinhardtii gravitaxis, OD600 absorbance, 2 days; at 10 µM; stronger effect = higher value
# [10] = measured here: cell density z-score
# [11] = measured here: nuclear c-Myc green intensity z-score
# [12] = measured here: nuclear pErk red intensity z-score, stronger effect = higher value
SMILES,cell count [1],inhibition [1],inhibition [2],nuclei count [2] [%],"z-score [3, 10]","z-score [3, 11]","z-score [3, 12]",inhibition [4],fluorescence slope [5],NADPH fluorescence slope [6],fluorescence slope [7],outcome [8],inhibition [9]
O=C1C=C(O)CC(c2ccc(Cl)c(Cl)c2)C1 (stereo unspecified),606,4.8% (inactive),-56.5% (inactive),115,0.34,0.0724,0.952,14.7% (inactive),-0.41 (inactive),-4.9e-05 (inactive),0.00481 (inactive),inactive,-8.94% (inactive)
Nc1nc2n(n1)C(c1ccc(F)cc1)CC(c1ccc(F)cc1)N2 (stereo unspecified),346,-13.8% (inactive),-43.3% (inactive),97,-0.282,0.742,-0.273,5.65% (inactive),-0.457 (inactive),-5.2e-05 (inactive),0.00499 (inactive),inactive,19.7% (inactive)
O=C(NCCN1CCOCC1)c1ccc(=O)oc1,515,-7.5% (inactive),70.5% (active),102,0.12,1.12,0.0878,4.37% (inactive),-0.481 (inactive),-8.3e-05 (inactive),0.0085 (inactive),inactive,-15.9% (inactive)
Cc1ccc(S(=O)(=O)N(CC(O)CN2CCOCC2)c2cc(Cl)ccc2Cl)cc1 (stereo unspecified),597,-2.7% (inactive),-35% (inactive),112,-0.865,1.14,0.263,7.42% (inactive),-0.403 (inactive),-2.9e-05 (inactive),0.00509 (inactive),inactive,-2.19% (inactive)
O=c1c2sc3nc(N4CCOCC4)c4c(c3c2ncn1Cc1ccco1)CCCC4,502,2.3% (inactive),-62.8% (inactive),143,-0.769,-0.213,0.589,21.8% (inactive),-0.369 (inactive),-1.9e-05 (inactive),0.00575 (inactive),inactive,30% (inactive)
Cn1c(NCC(O)c2ccccc2)nc2c1c(=O)n(Cc1ccc(Cl)cc1)c(=O)n2C (stereo unspecified),676,8.4% (inactive),-18% (inactive),103,-0.206,0.674,-0.257,-9.53% (inactive),-0.423 (inactive),-4.1e-05 (inactive),0.00426 (inactive),inactive,8.04% (inactive)
c1ccc2c(c1)CCOC2CNCCCN1CCCCC1 (stereo unspecified),701,-5.5% (inactive),-141% (inactive),172,-0.992,1.14,-0.201,1.98% (inactive),-0.473 (inactive),-6.5e-05 (inactive),0.00496 (inactive),inactive,-4.57% (inactive)
CCOc1ccc(/C(O)=C2/C(=O)C(=O)N(c3cc(C)on3)C2c2ccc(C(=O)OC)cc2)cc1 (stereo unspecified),391,-0.4% (inactive),-27.6% (inactive),105,-0.142,1.45,-0.188,9.37% (inactive),-0.419 (inactive),-1.9e-05 (inactive),0.00438 (inactive),inactive,11.4% (inactive)
Nc1c2c(nc3ccccc13)N(C1CCCCC1)CC2,670,21.3% (inactive),7.4% (inactive),98.7,-0.086,0.000792,-0.245,-15.1% (inactive),-0.46 (inactive),-2.9e-05 (inactive),0.00444 (inactive),inactive,62.2% (active)
CCOC(=O)N1CCN(c2ncnc3c2cnn3-c2ccc(OC)cc2)CC1,638,-4.6% (inactive),-140% (inactive),149,0.712,-0.105,0.21,13.4% (inactive),-0.379 (inactive),-4.6e-05 (inactive),0.00565 (inactive),inactive,0.263% (inactive)
CCc1nc2n[nH]c(N)c2c2c1CCCC2,410,-3% (inactive),-224% (inactive),194,1.38,-1.2,-1.94,5.42% (inactive),-0.476 (inactive),-5.3e-05 (inactive),0.00476 (inactive),inactive; toxic,2.25% (inactive)
CCCCC(=O)C1CCN(Cc2ccccc2)CC1,371,-0.5% (inactive),19.3% (inactive),177,0.378,0.471,0.337,-0.584% (inactive),-0.469 (inactive),-0.000111 (inactive),0.00375 (inactive),inactive; toxic,126% (active)
Nc1c2c(nc3ccccc13)N(c1ccccc1)CC2,585,0.4% (inactive),60.7% (active),92.9,0.356,-0.531,-0.713,-2.09% (inactive),-0.0969 (active),-1.3e-05 (inactive),0.00425 (inactive),inactive; toxic,15.7% (inactive)
Cc1ccc(-c2nn(C)c(=O)c3ccccc23)cc1CNC(=O)CSc1nc2ccccc2o1,547,3.6% (inactive),21.6% (inactive),106,-1.01,1.51,0.619,1.98% (inactive),-0.419 (inactive),-5.4e-05 (inactive),0.00502 (inactive),inactive,22.8% (inactive)
CC(C)Cc1nc(N2CCOCC2)c(C#N)c2c1COC(C)(C)C2,584,-7% (inactive),-84.6% (inactive),146,-0.646,0.861,0.329,-2.09% (inactive),-0.405 (inactive),-3.3e-05 (inactive),0.00418 (inactive),inactive,3.97% (inactive)
Cc1ccc(Cn2ncc3c(N4CCOCC4)ncnc32)cc1,551,-1.3% (inactive),-9.4% (inactive),152,0.711,-0.178,0.142,7.93% (inactive),-0.363 (inactive),-3.8e-05 (inactive),0.00641 (inactive),inactive,-4.03% (inactive)
COc1ccc(CN(C)CCc2ccccn2)c(OC)c1OC,494,-4.5% (inactive),-90.8% (inactive),151,-1.25,-0.772,0.512,-3.95% (inactive),-0.419 (inactive),-3.4e-05 (inactive),0.00521 (inactive),inactive,18.3% (inactive)
CN(C)CCCOC(=O)c1ccc(Cl)cc1Cl,542,0% (inactive),-26.6% (inactive),126,-3.39,0.341,0.409,-2.59% (inactive),-0.49 (inactive),-0.0001 (inactive),0.00455 (inactive),inactive,121% (active)
COc1ccccc1C(=O)NCC(=O)n1nc(C)cc1C,542,-13.5% (inactive),-24% (inactive),146,0.666,0.744,-0.112,19.8% (inactive),-0.331 (inactive),-5.1e-05 (inactive),0.0067 (inactive),inactive,-1.54% (inactive)
Cc1c(C)n(C(=O)CSc2nccn2C)c2ccccc12,625,8.3% (inactive),-34.7% (inactive),106,-0.766,1.61,0.593,1.63% (inactive),-0.416 (inactive),-3.5e-05 (inactive),0.00619 (inactive),inactive,-7.86% (inactive)
CCOC(=O)C1=C(C)OC(N)=C(C#N)C1c1cc2ccccc2nc1N1CCCCC1 (stereo unspecified),619,-8.2% (inactive),-33.5% (inactive),181,-0.314,0.189,0.368,-14.6% (inactive),-0.315 (inactive),-8.1e-06 (inactive),0.00507 (inactive),inactive,37.2% (inactive)
COC(=O)C(NC(C)=O)(Nc1ccc(Br)cn1)C(F)(F)F (stereo unspecified),555,1.7% (inactive),54.1% (inactive),88.1,-1.18,0.658,0.74,-4.59% (inactive),-0.471 (inactive),3.7e-06 (inactive),0.00445 (inactive),inactive,4.13% (inactive)
N#Cc1nc(COc2ccccc2Cl)oc1NCc1ccc(F)cc1,432,-1.7% (inactive),-89.3% (inactive),182,-1.38,0.104,0.625,2.71% (inactive),-0.373 (inactive),-3.8e-05 (inactive),0.00509 (inactive),inactive,-1.44% (inactive)
CC12CN3CC(C)(CN(C1)C3c1ccc(Cl)cc1Cl)C2O (stereo unspecified),486,-4% (inactive),-90.6% (inactive),121,-2.88,1.19,-1.32,-0.584% (inactive),-0.52 (inactive),-6.5e-05 (inactive),0.0049 (inactive),inactive,-8.3% (inactive)
O=C(Nc1ccccn1)c1ccc(=O)[nH]n1,634,4.2% (inactive),-92.2% (inactive),134,0.857,-1.57,-0.248,6.51% (inactive),-0.475 (inactive),-0.0002 (inactive),0.00627 (inactive),inactive,20.6% (inactive)
C=CCN(C(=O)CCC(=O)O)C1CC(=O)N(c2ccc(OC)cc2)C1=O (stereo unspecified),549,0.4% (inactive),17.4% (inactive),97.5,1.91,0.0386,-1.01,14.7% (inactive),-0.482 (inactive),-3.4e-05 (inactive),0.005 (inactive),inactive,-19.1% (inactive)
COc1cccc(C2=CC(c3ccc(N(C)C)cc3)n3nnnc3N2)c1 (stereo unspecified),525,0.8% (inactive),27.7% (inactive),156,-0.234,1.06,0.0937,9.91% (inactive),-0.33 (inactive),-3.6e-05 (inactive),0.00494 (inactive),inactive,-6.32% (inactive)
